In ChEMBL document CHEMBL1123360, “Oxidation of 4-aryl- and 4-alkyl-substituted 2,6-dimethyl-3,5-bis(alkoxycarbonyl)-1,4-dihydropyridines by human liver microsomes and immunochemical evidence for the involvement of a form of cytochrome P-450” (J Med Chem, 1986):

Columns and labels:
Cytochrome P450 3A4 [1] = molecular target: T1, Cytochrome P450 3A4 (Homo sapiens, UniProt P08684); assay: Rate of Oxidation in human liver microsomes is measured as mean (nmol product) formed / min per nmol cytochrome P-450
[2] = Percent inhibition of human liver microsome cytochrome P-450 mediated hexobarbital 3'-hydroxylase activity in the presence of NADPH; conditions: microsomes
Summary of the method: (§1)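 Human liver microsomes (sample HL 95) preincubated with test compound (50 μM) plus NADPH-generating system for 20 min at 37 °C. […] Activity measured afterwards; values corrected for inhibition by methanol solvent alone.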

[3] = Percent inhibition of human liver microsome cytochrome P-450 mediated phenacetin O-deethylase activity without NADPH; Phenacetin O-deethylase activity inhibited by 40%; conditions: microsomes
Cytochrome P450 3A4 [4] = molecular target: T1, Cytochrome P450 3A4; assay: Percent inhibition of human liver microsome cytochrome P-450 mediated nifedipine oxidase activity without NADPH; conditions: microsomes
Summary of the method: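 Microsomes (HL 95, 500 pmol P-450 in 0.5 mL 50 mM potassium phosphate, pH 7.85) preincubated 20 min at 37 °C with compound (50 μM) without NADPH-generating system. […] Values corrected for methanol solvent.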

Cytochrome P450 3A4 [5] = molecular target: T1, Cytochrome P450 3A4; assay: Percent inhibition of human liver microsome cytochrome P-450 mediated nifedipine oxidase activity in the presence of NADPH; conditions: microsomes; summary of the method: as §1
[6] = Percent inhibition of human liver microsome cytochrome P-450 mediated phenacetin O-deethylase activity in the presence of NADPH; conditions: microsomes; summary of the method: as §1
Cytochrome P450 3A4 [7] = molecular target: T1, Cytochrome P450 3A4; assay: Rate of Oxidation in human liver microsomes as mean (nmol product) formed/min/nmol cytochrome P-450; e denotes Product not separated with HPCL system; type: ADME, Microsome
Summary of the method: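 NADPH-fortified human liver microsomes (HL 94, HL 95, HL 96; usually 50 pmol P-450), substrate 0.2 mM, 100 mM potassium phosphate pH 7.85, 37 °C, 10 min, amber vials. Stopped with Na2CO3/NaCl pH 10.5 and extracted into CH2Cl2. Pyridine product quantified by isocratic reversed-phase HPLC (UV 254 and/or 280 nm) against external standards by peak height. Value is the mean with range over the three samples.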

T1 sequence (P08684 whole entry): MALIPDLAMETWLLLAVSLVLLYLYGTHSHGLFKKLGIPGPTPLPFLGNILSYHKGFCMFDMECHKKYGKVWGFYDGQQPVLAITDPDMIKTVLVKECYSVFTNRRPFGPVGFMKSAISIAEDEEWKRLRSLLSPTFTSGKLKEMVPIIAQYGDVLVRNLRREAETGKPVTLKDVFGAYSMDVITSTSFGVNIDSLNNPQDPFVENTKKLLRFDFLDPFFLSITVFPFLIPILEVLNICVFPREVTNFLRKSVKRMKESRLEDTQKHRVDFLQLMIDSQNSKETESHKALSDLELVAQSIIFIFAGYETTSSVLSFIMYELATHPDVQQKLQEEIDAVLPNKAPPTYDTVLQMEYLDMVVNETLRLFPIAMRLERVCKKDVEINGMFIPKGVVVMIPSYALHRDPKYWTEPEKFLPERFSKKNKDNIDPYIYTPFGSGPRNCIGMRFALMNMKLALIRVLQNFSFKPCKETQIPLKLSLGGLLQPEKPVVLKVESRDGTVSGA

With `CCOC(=O)C1=C(C)NC(C)=C(C(=O)OC)C1c1cccc([N+](=O)[O-])c1` (stereo unspecified) [NITRENDIPINE] as the compound, how does the Rate of oxidation (Cytochrome P450 3A4 [1]) read?
The Rate of oxidation was 0.52.

Which Inhibition [2] does the source give for `CCOC(=O)C1=C(C)N=C(C)/C(=C(/O)OCC)C1CC` (stereo unspecified) here?
Its Inhibition is 82%.

What about the Inhibition [3] of the same compound?
The Inhibition was 40%.

What about the Inhibition (Cytochrome P450 3A4 [4]) of the same compound?
Its Inhibition is 45%.

And the Inhibition (Cytochrome P450 3A4 [5])?
The Inhibition was 89%.

And the Rate of oxidation (Cytochrome P450 3A4 [1])?
The Rate of oxidation was 0.12.

With `COC(=O)C1=C(C)N=C(C)/C(=C(/O)OC)C1c1cccc(Cl)c1` (stereo unspecified) as the compound, how does the Rate of oxidation (Cytochrome P450 3A4 [1]) read?
Its Rate of oxidation is 0.5.

For `CCOC(=O)C1=C(C)NC(C)=C(C(=O)OCC)C1c1ccccc1`, which Rate of oxidation (Cytochrome P450 3A4 [1]) is on record?
The Rate of oxidation was 0.51.

With `CCCCCO/C(O)=C1\C(C)=NC(C)=C(C(=O)OCCOCCC)C1c1cccc([N+](=O)[O-])c1` (stereo unspecified) as the compound, how does the Rate of oxidation (Cytochrome P450 3A4 [1]) read?
Its Rate of oxidation is 0.67.

Which Rate of oxidation (Cytochrome P450 3A4 [1]) does the source give for `COC(=O)C1=C(C)NC(C)=C(C(=O)OC)C1c1ccccc1` here?
Its Rate of oxidation is 0.53.

Which Rate of oxidation (Cytochrome P450 3A4 [1]) does the source give for `COC(=O)C1=C(C)N=C(C)/C(=C(/O)OC)C1c1ccc(C(F)(F)F)cc1` (stereo unspecified) here?
Its Rate of oxidation is 0.45.

Which Rate of oxidation (Cytochrome P450 3A4 [1]) does the source give for `COC(=O)C1=C(C)N=C(C)/C(=C(/O)OC)C1c1ccc(Cl)c([N+](=O)[O-])c1` (stereo unspecified) here?
Its Rate of oxidation is 0.61.

What does the source list for `COC(=O)C1=C(C)N=C(C)/C(=C(/O)OC)C1C1CC=CCC1` (stereo unspecified)?
Inhibition [2]: 82%; Inhibition [6]: 59%; Inhibition (Cytochrome P450 3A4 [4]): 27%; Inhibition (Cytochrome P450 3A4 [5]): 86%; Rate of oxidation (Cytochrome P450 3A4 [1]): 0.12

For `COC(=O)C1=C(C)N=C(C)/C(=C(\O)OC)C1c1cccc(C#N)c1` (stereo unspecified), which Rate of oxidation (Cytochrome P450 3A4 [1]) is on record?
Its Rate of oxidation is 0.41.

Which results are given for `COC(=O)C1=C(C)N=C(C)/C(=C(/O)OC)C1Cc1ccccc1` (stereo unspecified)?
Inhibition [2]: 80%; Inhibition [6]: 50%; Inhibition (Cytochrome P450 3A4 [4]): 25%; Inhibition (Cytochrome P450 3A4 [5]): 86%; Rate of oxidation (Cytochrome P450 3A4 [1]): 0.25

For `COC(=O)C1=C(C)N=C(C)/C(=C(\O)OC)C1c1ccc(C)cc1` (stereo unspecified), which Rate of oxidation (Cytochrome P450 3A4 [1]) is on record?
Its Rate of oxidation is 0.51.

For `COC(=O)C1=C(C)N=C(C)/C(=C(/O)OC)C1c1c(F)cccc1Cl` (stereo unspecified), which Rate of oxidation (Cytochrome P450 3A4 [1]) is on record?
Its Rate of oxidation is 0.76.

Which Inhibition [2] does the source give for `COC(=O)C1=C(C)N=C(C)/C(=C(/O)OC)C1C(C)C` (stereo unspecified) here?
The Inhibition was 73%.

What about the Inhibition [6] of the same compound?
The Inhibition was 55%.

And the Inhibition (Cytochrome P450 3A4 [4])?
Its Inhibition is 32%.

What about the Inhibition (Cytochrome P450 3A4 [5]) of the same compound?
The Inhibition was 89%.

What about the Rate of oxidation (Cytochrome P450 3A4 [7]) of the same compound?
The Rate of oxidation was “Not separated”.

For `COC(=O)C1=C(C)N=C(C)/C(=C(/O)OC)C1c1c(F)c(F)cc(F)c1F` (stereo unspecified), which Rate of oxidation (Cytochrome P450 3A4 [1]) is on record?
Its Rate of oxidation is 0.98.
